KCNQ1 pot – potentiates or activates the human KCNQ1 potassium channel. CHO-K1 KCNQ1, thallium flux FluxOR fluorescence; hits give high values. actives 0.35% (n = 310,000). B-score at 10 µM. P51787;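 active = fluorescence ratio B-score, a plate-corrected score, at least three library SD, with initial intensity B-score within 5 SD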
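Medium – assay buffer, equal DMSO in all wells · Material – CHO-K1 cell line with stable KCNQ1 potassium channel expression · Signal – kinetic FluxOR thallium fluorescence, 10-s 1-Hz baseline, 110-s post-stimulus read · Compound – single concentration per compound, DMSO matched to controls · Schedule – 37 °C overnight plating, 90-min dark dye load, 20-min compound pretreatment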
KCNK3 block – human KCNK3 channel inhibition, primary screen | O14649 | CHO-KCNK3 thallium flux, FluxOR fluorescence; hits give low values | B-score at 10 µM | actives 0.84% (n = 340,000) | AID 602410;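 active = B-score under library mean minus 4 SD, starting fluorescence ratio at most library mean plus 5 SD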;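 note: more negative B-score means stronger inhibition of thallium flux through KCNK3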
KCNK9 inh – inhibitors of human KCNK9 two-pore domain potassium channel; HEK293 KCNK9, FluxOR thallium flux fluorescence; hits give low values; B-score at 10 µM; Q9NPC2; actives 1.2% (n = 310,000);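 active = ratio B-score over 3 SD below the library mean, with starting fluorescence within 5 SD of its mean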;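 note: negative B-score means less thallium flux so channel inhibition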
KCNQ1 inh – blocks the human KCNQ1 potassium channel. AID 2642. CHO-K1 KCNQ1, FluxOR thallium flux fluorescence; hits give high values. B-score at 10 µM. P51787. actives 1.3% (n = 310,000);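 active = compounds whose thallium flux B-score, printed positive for inhibition, exceeds three library SD while starting fluorescence stays within three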;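 note: channel opened by potassium depolarization with thallium stimulus after 20 min compound exposure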
hERG rescue – hERG (human) protection from proarrhythmic block | AID 1511 | CHO-hERG, FluxOR thallium flux, dofetilide IC70 present | actives 0.51% (n = 310,000) | Q12809 | activation (rescue from dofetilide block), less the hit threshold, % at 10 µM;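 active = activation above the mean of controls blocked by dofetilide plus 5 SD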;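 note: thallium influx through hERG after potassium depolarization seen as dye fluorescence rise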
Kir21 inh – blocks the mouse Kir2.1 inward-rectifier potassium channel. P35561. HEK293-Kir2.1, FluxOR thallium flux fluorescence; hits give low values. B-score at 10 µM. actives 0.85% (n = 310,000);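 active = fluorescence ratio B-score at or below minus 3 SD of library scores, with starting-brightness B-score within 2 SD, cut at about -4.2 in these data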;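 note: channel flux triggered by added potassium and thallium sulfate stimulus; B-score of peak minus minimum fluorescence over baseline after thallium stimulus; more negative B-score means stronger Kir2.1 block with less thallium influx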
KCNK9 block conf – confirmation of human KCNK9 potassium channel inhibitors; shares compounds with KCNK9 inh; actives 43% (n = 4,900); HEK293 KCNK9 cells, FluxOR thallium flux fluorescence; inhibition, % at 10 µM;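 active = thallium signal inhibited by more than 5 SD of the compound-free buffer control wells, on both duplicate plates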
Kir21 sel – selectivity of KCNK9 modulators against mouse Kir2.1; shares compounds with KCNK9 inh; Kir2.1 cells, FluxOR thallium flux fluorescence; inhibition, % at 10 µM; actives 4% (n = 4,900); AID 492993;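 active = thallium signal drop more than 5 SD beyond the mean of the no-compound control wells, seen in both duplicate plates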;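 note: signal is fluorescence rise after thallium addition divided by baseline fluorescence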
HEK293 Tl ctr – second check of KCNK9 modulator effects in non-induced HEK293 cells | FluxOR thallium flux | actives 40% (n = 4,900) | shares compounds with KCNK9 inh | AID 492997 | inhibition, % at 10 µM;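 active = thallium signal drop beyond 5 SD of the untreated control mean, on both duplicate plates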
Large screens that a line does not name were inactive (follow-up assays come after a bar, where shown). Hits are enriched below; roughly 3.7% of the tested compounds scored in any of these assays.

CCOc1ncccc1C(=O)NCCCSc1ccccc1	none
COc1ccc(Oc2ccc(C(F)(F)F)cc2NC(=O)c2ccc(F)cc2)cc1	KCNQ1 inh 6 | KCNK9 block conf inactive | Kir21 sel inactive | HEK293 Tl ctr inactive
COc1ccc(-c2nc3ccccc3nc2-c2ccc(OC)c(OC)c2)cc1OC	none
CCC(CO)n1c(SCc2cc(=O)oc3cc(C)ccc23)nc2ccccc2c1=O (stereo not drawn)	KCNK9 inh -12 | KCNK9 block conf 53% | Kir21 sel inactive | HEK293 Tl ctr 26%
COc1ccc(NC2CCCN(C(=O)c3cn(C)c4ccccc34)C2)cc1 (stereo not drawn)	none | KCNK9 block conf inactive | Kir21 sel inactive | HEK293 Tl ctr inactive
CCOC(=O)C1C(=O)C=C(/C=C/c2ccc(N(C)C)cc2)CC1c1ccccc1 (stereo not drawn)	KCNK9 inh -8.21, KCNQ1 inh 8 | KCNK9 block conf 46.5% | Kir21 sel 37.5% | HEK293 Tl ctr 64.5%
CC(Sc1nnc(C(C)Oc2ccccc2F)o1)C(=O)NCc1ccc2c(c1)OCO2 (stereo not drawn)	none (no result: KCNQ1 pot, KCNK9 inh, KCNQ1 inh, hERG rescue, Kir21 inh)
O=C(Nc1ccccc1)OC1CC2CC1C1CCCC21 (stereo not drawn)	none | KCNK9 block conf inactive | Kir21 sel inactive | HEK293 Tl ctr inactive
COc1ccccc1N1CCN(Cc2ccc(-c3ccccc3[N+](=O)[O-])o2)CC1	none | KCNK9 block conf inactive | Kir21 sel inactive | HEK293 Tl ctr inactive
Cc1cc(C)n(CC(O)CN2c3ccccc3Sc3ccccc32)n1 (stereo not drawn)	KCNQ1 inh 6 | KCNK9 block conf inactive | Kir21 sel inactive | HEK293 Tl ctr inactive
CC(=O)Oc1ccc(-c2cccc(C(=O)OCC(=O)Nc3ccccc3Oc3ccccc3)c2)cc1	none
COc1cccc(-c2sc3ccccc3c2-c2ccc(OCCN(C)C)cc2)c1	none (no result: KCNQ1 pot, KCNK9 inh, KCNQ1 inh, hERG rescue, Kir21 inh)
O=[N+]([O-])c1cc2c(cc1/C=N/Nc1nc(N3CCCC3)nc(N3CCCC3)n1)OCO2	none | KCNK9 block conf inactive | Kir21 sel inactive | HEK293 Tl ctr inactive
Cc1nc2[nH]c(=S)[nH]c2c(=O)[nH]1	none (no result: KCNQ1 pot, KCNK9 inh, KCNQ1 inh, hERG rescue, Kir21 inh)
O=C(NC1CCCCC1)C1CCN(c2cnccn2)CC1	none
Fc1ccc2c(c1)C1C=CCC1C(c1cc3c(cc1Br)OCO3)N2 (stereo not drawn)	KCNK9 inh -13.3 | KCNK9 block conf 49.0% | Kir21 sel inactive | HEK293 Tl ctr 48.0%
COc1ccc(-c2nn3c(-c4ccccc4)nnc3s2)cc1	none
COc1ccc(-c2noc(CCC(=O)N3CCN(c4cccc(Cl)c4)CC3)n2)cc1	none (no result: KCNQ1 pot, KCNK9 inh, KCNQ1 inh, hERG rescue, Kir21 inh)
Cn1c(Oc2ccc(F)cc2F)c(C=O)c2ccccc21	none
COc1cc(NS(=O)(=O)c2ccc(N/C=C(\C#N)c3nc4cc(Cl)ccc4o3)cc2)nc(OC)n1	none | KCNK9 block conf inactive | Kir21 sel inactive | HEK293 Tl ctr inactive
Cc1cc(C(=O)Nc2ccc3nc(C)sc3c2)c2ccccc2n1	none
COc1ccc(NC2CCCN(C(=O)c3cccc(N(C)C)c3)C2)cc1 (stereo not drawn)	none | KCNK9 block conf inactive | Kir21 sel inactive | HEK293 Tl ctr inactive
Cc1cc(C)c(C)c(S(=O)(=O)NCC(=O)NCC2CCCCC2)c1C	KCNK9 inh -12.3 | KCNK9 block conf 33.5% | Kir21 sel inactive | HEK293 Tl ctr 26.5%
COc1ccc(OCCNc2cc(N3CCOCC3)ccc2[N+](=O)[O-])cc1	none
COC(=O)c1ccc(/C=C/c2c(-c3ccsc3)oc3ccc(N4CCOCC4)cc23)cc1	none
CCN(CC)c1ccc(-c2nn3c(-c4ccccc4OC)nnc3s2)cc1	KCNK9 inh -14 | KCNK9 block conf 43% | Kir21 sel inactive | HEK293 Tl ctr inactive
CC1=C(C(=O)Nc2ccccc2C)C(c2ccc(C)o2)N2C(=O)CSC2=N1 (stereo not drawn)	KCNK9 inh -8.28 | KCNK9 block conf 38.5% | Kir21 sel inactive | HEK293 Tl ctr 51.0%
